Reference: ChEMBL document CHEMBL1151470, “Pharmacokinetic interaction between fosamprenavir-ritonavir and rifabutin in healthy subjects” (Antimicrob Agents Chemother, 2008)

How the values were obtained:
Homo sapiens [1] = test: Toxicity in human assessed as rash generalized at 150 mg, […] with 700 mg fosamprenavir and 100 mg ritonavir po BID; type: organism-based; settings: in vivo
Homo sapiens [2] = test: Toxicity in human assessed as blood and lymphatic system disorder at 300 mg, po QD; type: organism-based; settings: in vivo
Homo sapiens [3] = test: Toxicity in human assessed as blood and lymphatic system disorder at 150 mg, […] with 700 mg fosamprenavir and 100 mg ritonavir po BID; type: organism-based; settings: in vivo
Homo sapiens [4] = test: Toxicity in human assessed as neutropenia at 300 mg, po QD; type: organism-based; settings: in vivo
Homo sapiens [5] = test: Toxicity in human assessed as psychiatric disorder at 150 mg, […] with 700 mg fosamprenavir and 100 mg ritonavir po BID; type: organism-based; settings: in vivo
Homo sapiens [6] = test: Toxicity in human assessed as insomnia at 300 mg, po QD; type: organism-based; settings: in vivo
Homo sapiens [7] = test: Toxicity in human assessed as skin and subcutaneous tissue disorder at 150 mg, […] with 700 mg fosamprenavir and 100 mg ritonavir po BID; type: organism-based; settings: in vivo
Homo sapiens [8] = test: Toxicity in human assessed as neutropenia at 150 mg, […] with 700 mg fosamprenavir and 100 mg ritonavir po BID; type: organism-based; settings: in vivo
Homo sapiens [9] = test: Toxicity in human assessed as rash generalized at 300 mg, po QD; type: organism-based; settings: in vivo
Homo sapiens [10] = test: Toxicity in human assessed as thrombocytopenia at 300 mg, po QD; type: organism-based; settings: in vivo
Homo sapiens [11] = test: Toxicity in human assessed as decrease in neutrophile count at 300 mg, po QD; type: organism-based; parameters: scale not given: the % may be the effect or the level left; settings: in vivo
Homo sapiens [12] = test: Toxicity in human assessed as insomnia at 150 mg, […] with 700 mg fosamprenavir and 100 mg ritonavir po BID; type: organism-based; settings: in vivo
Homo sapiens [13] = test: Toxicity in human assessed as thrombocytopenia at 150 mg, […] with 700 mg fosamprenavir and 100 mg ritonavir po BID; type: organism-based; settings: in vivo
Homo sapiens [14] = test: Toxicity in human assessed as psychiatric disorder at 300 mg, po QD; type: organism-based; settings: in vivo
Homo sapiens [15] = test: Toxicity in human assessed as fatigue at 150 mg, […] with 700 mg fosamprenavir and 100 mg ritonavir po BID; type: organism-based; settings: in vivo
Homo sapiens [16] = test: Toxicity in human assessed as decrease in neutrophile count at 150 mg, […] with 700 mg fosamprenavir and 100 mg ritonavir po BID; type: organism-based; parameters: scale not given: the % may be the effect or the level left; settings: in vivo
Homo sapiens [17] = test: Toxicity in human assessed as increase in neutrophile count at 150 mg, […] with 700 mg fosamprenavir and 100 mg ritonavir po BID; type: organism-based; settings: in vivo
Homo sapiens [18] = test: Toxicity in human assessed as increase in ALT level at 300 mg, po QD; type: organism-based; settings: in vivo
Homo sapiens [19] = test: Toxicity in human assessed as general disorder at 300 mg, po QD; type: organism-based; settings: in vivo
Homo sapiens [20] = test: Toxicity in human assessed as chills at 300 mg, po QD; type: organism-based; settings: in vivo
Homo sapiens [21] = test: Toxicity in human assessed as chills at 150 mg, […] with 700 mg fosamprenavir and 100 mg ritonavir po BID; type: organism-based; settings: in vivo
Homo sapiens [22] = test: Toxicity in human assessed as pain at 300 mg, po QD; type: organism-based; settings: in vivo
Homo sapiens [23] = test: Toxicity in human assessed as pain at 150 mg, […] with 700 mg fosamprenavir and 100 mg ritonavir po BID; type: organism-based; settings: in vivo
Homo sapiens [24] = test: Toxicity in human assessed as musculoskeletal and connective tissue disorder at 300 mg, po QD; type: organism-based; settings: in vivo
Homo sapiens [25] = test: Toxicity in human assessed as musculoskeletal and connective tissue disorder at 150 mg, […] with 700 mg fosamprenavir and 100 mg ritonavir po BID; type: organism-based; settings: in vivo
Homo sapiens [26] = test: Toxicity in human assessed as myalgia at 300 mg, po QD; type: organism-based; settings: in vivo
Homo sapiens [27] = test: Toxicity in human assessed as increase in ALT level at 150 mg, […] with 700 mg fosamprenavir and 100 mg ritonavir po BID; type: organism-based; settings: in vivo
Homo sapiens [28] = test: Toxicity in human assessed as general disorder at 150 mg, […] with 700 mg fosamprenavir and 100 mg ritonavir po BID; type: organism-based; settings: in vivo
Homo sapiens [29] = test: Toxicity in human assessed as increase in neutrophile count at 300 mg, po QD; type: organism-based; settings: in vivo
Homo sapiens [30] = test: Toxicity in human assessed as skin and subcutaneous tissue disorder at 300 mg, po QD; type: organism-based; settings: in vivo
Homo sapiens [31] = test: Toxicity in human assessed as fatigue at 300 mg, po QD; type: organism-based; settings: in vivo
[32] = AUC (0 to 48 hrs) in human at 300 mg, po QD; type: ADME, organism-based; parameters: time < 48 hr, dose 300 mg, route oral; settings: plasma
In short: (§1)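 Volunteers took RFB 300 mg QD alone to steady state. Serial EDTA plasma was sampled on the last treatment day at predose and 0.5–24 h, then stored at –20°C. AUC0-24 came from noncompartmental analysis (linear up/log-linear down trapezoidal) using actual times, and was doubled to estimate AUC0-48.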

[33] = Cmax in human at 300 mg, po QD; settings: in vivo
[34] = AUC (0 to 48 hrs) in human at 150 mg, […] coadministered with 700 mg fosamprenavir and 100 mg ritonavir po BID; type: ADME, organism-based; parameters: time < 48 hr, dose 150 mg, route oral; settings: plasma
In short: (§2)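 Healthy volunteers received RFB 150 mg every other day with FPV-RTV 700/100 mg BID to steady state. Serial EDTA plasma was sampled on the last treatment day at predose and 0.5–24, 36 and 48 h, then stored at –20°C. AUC0-48 came from noncompartmental analysis (linear up/log-linear down trapezoidal) using actual elapsed sampling times.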

Homo sapiens [35] = test: AUC (0 to 48 hrs) in human assessed as dAc-RFB level at 300 mg, po QD; type: ADME, organism-based, Plasma; parameters: dose 300 mg, time < 48 hr, route oral; settings: in vivo; in short: as §1
Homo sapiens [36] = test: AUC (0 to 48 hrs) in human assessed as dAc-RFB level at 150 mg, […] coadministered with 700 mg fosamprenavir and 100 mg ritonavir po BID; type: ADME, organism-based, Plasma; parameters: dose 150 mg, time < 48 hr, route oral; settings: in vivo; in short: as §2
Homo sapiens [37] = test: Toxicity in human assessed as nervous system disorder at 300 mg, po QD; type: organism-based; settings: in vivo
Homo sapiens [38] = test: Toxicity in human assessed as nervous system disorder at 150 mg, […] with 700 mg fosamprenavir and 100 mg ritonavir po BID; type: organism-based; settings: in vivo
Homo sapiens [39] = test: Toxicity in human assessed as headache at 300 mg, po QD; type: organism-based; settings: in vivo
Homo sapiens [40] = test: Toxicity in human assessed as headache at 150 mg, […] with 700 mg fosamprenavir and 100 mg ritonavir po BID; type: organism-based; settings: in vivo
Homo sapiens [41] = test: Toxicity in human assessed as renal and urinary disorder at 300 mg, po QD; type: organism-based, Urine; settings: in vivo
Homo sapiens [42] = test: Toxicity in human assessed as renal and urinary disorder at 150 mg, […] with 700 mg fosamprenavir and 100 mg ritonavir po BID; type: organism-based, Urine; settings: in vivo
Homo sapiens [43] = test: Toxicity in human assessed as chromaturia at 300 mg, po QD; type: organism-based; settings: in vivo
Homo sapiens [44] = test: Toxicity in human assessed as pollakiurea at 300 mg, po QD; type: organism-based; settings: in vivo
Homo sapiens [45] = test: Toxicity in human assessed as gastrointestinal disorder at 300 mg, po QD; type: organism-based; settings: in vivo
Homo sapiens [46] = test: Toxicity in human assessed as diarrhea at 300 mg, po QD; type: organism-based; settings: in vivo
Homo sapiens [47] = test: Toxicity in human assessed as nausea at 300 mg, po QD; type: organism-based; settings: in vivo
clinical = settings: human, in vivo, po
Homo sapiens [48] = test: Toxicity in human assessed as nausea at 150 mg, po QOD coadministered with 700 mg fosamprenavir and 100 mg ritonavir po BID; settings: in vivo
Homo sapiens [49] = test: Toxicity in human assessed as myalgia at 150 mg, po QOD coadministered with 700 mg fosamprenavir and 100 mg ritonavir po BID; settings: in vivo
Homo sapiens [50] = test: Toxicity in human assessed as chromaturia at 150 mg, po QOD coadministered with 700 mg fosamprenavir and 100 mg ritonavir po BID; settings: in vivo
Homo sapiens [51] = test: Toxicity in human assessed as pollakiurea at 150 mg, po QOD coadministered with 700 mg fosamprenavir and 100 mg ritonavir po BID; settings: in vivo
Homo sapiens [52] = test: Toxicity in human assessed as diarrhea disorder at 150 mg, po QOD coadministered with 700 mg fosamprenavir and 100 mg ritonavir po BID; settings: in vivo
Homo sapiens [53] = test: Toxicity in human assessed as gastrointestinal disorder at 150 mg, po QOD coadministered with 700 mg fosamprenavir and 100 mg ritonavir po BID; settings: in vivo

CO[C@H]1/C=C/O[C@@]2(C)Oc3c(C)c(O)c4c(c3C2=O)C2=NC3(CCN(CC(C)C)CC3)NC2=C(NC(=O)/C(C)=C\C=C\[C@H](C)[C@H](O)[C@@H](C)[C@@H](O)[C@@H](C)[C@H](OC(C)=O)[C@@H]1C)C4=O [RIFABUTIN]
Activity (Homo sapiens [1]): 2%
Activity (Homo sapiens [2]): 3%
Activity (Homo sapiens [3]): 3%
Activity (Homo sapiens [4]): 2%
Activity (Homo sapiens [5]): 2%
Activity (Homo sapiens [6]): 4%
Activity (Homo sapiens [7]): 6%
Activity (Homo sapiens [8]): 1%
Activity (Homo sapiens [9]): 0%
Activity (Homo sapiens [10]): 0%
Activity (Homo sapiens [11]): 3%
Activity (Homo sapiens [12]): 1%
Activity (Homo sapiens [13]): 3%
Activity (Homo sapiens [14]): 5%
Activity (Homo sapiens [15]): 4%
Activity (Homo sapiens [16]): 3%
Activity (Homo sapiens [17]): 3%
Activity (Homo sapiens [18]): 0%
Activity (Homo sapiens [19]): 3%
Activity (Homo sapiens [20]): 0%
Activity (Homo sapiens [21]): 3%
Activity (Homo sapiens [22]): 2%
Activity (Homo sapiens [23]): 1%
Activity (Homo sapiens [24]): 2%
Activity (Homo sapiens [25]): 5%
Activity (Homo sapiens [26]): 0%
Activity (Homo sapiens [27]): 5%
Activity (Homo sapiens [28]): 7%
Activity (Homo sapiens [29]): 0%
Activity (Homo sapiens [30]): 0%
Activity (Homo sapiens [31]): 0%
AUC at 48 h [32]: 6110 ng·h/mL
Cmax [33]: 313 ng/mL
AUC at 48 h [34]: 5810 ng·h/mL
AUC (Homo sapiens [35]): 411 ng·h/mL
AUC (Homo sapiens [36]): 4600 ng·h/mL
Activity (Homo sapiens [37]): 35%
Activity (Homo sapiens [38]): 55%
Activity (Homo sapiens [39]): 35%
Activity (Homo sapiens [40]): 45%
Activity (Homo sapiens [41]): 59%
Activity (Homo sapiens [42]): 50%
Activity (Homo sapiens [43]): 0%
Activity (Homo sapiens [44]): 6%
Activity (Homo sapiens [45]): 2%
Activity (Homo sapiens [46]): 0%
Activity (Homo sapiens [47]): 6%
Cmax (clinical): 268 ng/mL
Activity (Homo sapiens [48]): 9%
Activity (Homo sapiens [49]): 4%
Activity (Homo sapiens [50]): 4%
Activity (Homo sapiens [51]): 12%
Activity (Homo sapiens [52]): 4%
Activity (Homo sapiens [53]): 7%
